Source: PubChem (several laboratories)
CSN inh – blocks human CSN-mediated cullin deneddylation | Q92905 | AID 651999 | 360,000 compounds, 0.38% hits | inhibition, % at 12.5 µM | Purified CSN, SCF-Nedd8-OG deneddylation, fluorescence polarization;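 active means pattern-corrected inhibition above about 35%, with an unprinted fluorescence ratio check between 0.5 and 1.5, limit read from the data, passing the limit was not always enough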
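Material: human Csn5 produced in HEK293T cells; Input: enzyme 0.24 nM; Reagent: SCFSkp2-Nedd8OG substrate at 10 nM final; Dosing: 12.5 µM compound; Incubation: 90 min reaction at room temperature; Detection: fluorescence polarization of the substrate; Evaluation: % inhibition of substrate cleavage by Csn5; Control set: substrate-only high control, full reaction low control.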
ARFGAP1 inhibitor – rat ARFGAP1 inhibition | Q62848 | Arfgap1-stimulated ARF1 GTP hydrolysis, GDP FP detection | inhibition, % at 16.5 µM | 360,000 compounds, 0.26% hits;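 active means inhibition above a per-plate limit, mean inhibition of low control wells plus 3 SD, cut at about 25% in these data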
Target sequence (Q62848 1-136 limits assumed): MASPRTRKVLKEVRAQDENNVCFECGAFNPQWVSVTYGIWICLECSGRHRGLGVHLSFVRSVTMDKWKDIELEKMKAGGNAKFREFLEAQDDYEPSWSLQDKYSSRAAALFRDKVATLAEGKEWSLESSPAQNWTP
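system = rat Arfgap1 catalytic domain, aa 1-136 | technique = FP, GDP Alexa 633 tracer displaced from anti-GDP antibody, 620/688 nm | compound = one concentration, 16.5 µM, DMSO 1.26% | medium = HEPES-based buffer, pH 7.5 | timing = compound-enzyme preincubation 20 min, reaction 120 min, detection 60 min, 25 °C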
HNF4A DNA FP – change in binding of human HNF4 alpha to DNA | activity change, % at 10 µM | P41235 | HNF4a-FITC DNA binding, fluorescence polarization, 1 h | 360,000 compounds, 0.3% hits; in the data active means activity change above about 30%, passing the limit was not always enough
ASAP1 inh – ASAP1 ArfGAP inhibition; Q9ULH1; inhibition, % at 16.5 µM; ASAP1-stimulated ARF1 GTP hydrolysis, GDP FP detection; 360,000 compounds, 0.19% hits; in the data active means inhibition above about 25%
Target sequence (Q9ULH1 325-724 limits assumed): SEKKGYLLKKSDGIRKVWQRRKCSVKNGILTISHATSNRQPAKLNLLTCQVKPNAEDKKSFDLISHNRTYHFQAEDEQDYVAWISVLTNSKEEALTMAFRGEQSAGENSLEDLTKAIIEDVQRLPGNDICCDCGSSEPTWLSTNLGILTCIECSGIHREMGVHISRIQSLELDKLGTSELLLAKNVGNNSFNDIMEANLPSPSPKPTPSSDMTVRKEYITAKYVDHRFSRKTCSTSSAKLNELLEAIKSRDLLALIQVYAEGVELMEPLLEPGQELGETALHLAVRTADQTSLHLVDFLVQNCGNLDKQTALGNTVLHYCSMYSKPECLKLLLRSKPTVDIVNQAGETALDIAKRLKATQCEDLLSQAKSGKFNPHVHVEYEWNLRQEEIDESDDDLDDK
ARFGAP1 inh conf – confirmation of rat ARFGAP1 inhibitors | shares compounds with ARFGAP1 inhibitor | ARFGAP1-stimulated ARF1 GTP hydrolysis, GDP tracer FP | inhibition, % at 16.5 µM | 890 compounds, 30% hits | AID 651608;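 active means average inhibition over triplicates above the hit cutoff set in the earlier primary screen, cut at about 25% in these data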
Numbers stand for hits; 0 = inactive; - = no result shown. A selection: hits, their analogues and other compounds. The true share with any hit is near 0.95%.

SMILES | CSN inh | ARFGAP1 inhibitor | HNF4A DNA FP | ASAP1 inh | ARFGAP1 inh conf
CC(C)S(=O)(=O)c1csc(NC(=O)Nc2cccc([N+](=O)[O-])c2)c1Cl | 0 | 0 | 0 | 0 | -
CCNC(=O)C1(C)CCN(C(=O)c2c(-c3ccccc3)noc2C)C1 (stereo not drawn) | 0 | 0 | 0 | 0 | -
COc1cc(/C=C/C(=O)N2CCN(Cc3ccccc3)CC2)cc(OC)c1OC | 0 | 0 | 0 | 0 | -
COCCNc1nc(NCCCN2CCCC2=O)c2sc(-c3ccccc3)cc2n1 | 0 | 0 | 0 | 0 | -
COc1ccc(Cl)c(-c2cc(C(=O)Nc3ccccc3)[nH]n2)c1 | 0 | 25 | 0 | 0 | 0
O=C(NCc1ccco1)c1ccc(NC(=O)C2COc3ccccc3O2)cc1 (stereo not drawn) | 0 | 29 | 0 | 0 | 0
Cc1ccc(NC(=O)CSCCc2ccccn2)nc1 | 0 | 0 | 0 | 0 | -
Cc1cccc(Nc2nc(-c3ccncc3)cs2)c1 | 0 | 0 | 0 | 0 | -
O=C(NNC(=O)c1csc(-c2cccs2)n1)c1ccc(Cl)cc1 | 0 | 0 | 0 | 0 | -
Cc1ccc(NC(=O)NNC(=O)COc2ccc([N+](=O)[O-])cc2)cc1C | 0 | 32 | 0 | 0 | 34
CC#CCN(Cc1ccco1)C(=O)C1CCC(=O)N(CCc2cccc(F)c2)C1 (stereo not drawn) | 0 | 28.1 | 0 | 0 | 0
CS(=O)(=O)N1N=C(c2ccco2)CC1c1ccc(Cl)cc1 (stereo not drawn) | 0 | 0 | 0 | 0 | -
O=C(CCc1nnc(Cc2ccc(-c3ccccc3)cc2)o1)NCC1CC1 | 0 | 0 | 0 | 0 | -
C[C@H](CO)N1C[C@H](C)[C@@H](CN(C)S(=O)(=O)c2cn(C)cn2)OCc2cnnn2CCCC1=O | 0 | 51 | 0 | 0 | 0
CCOC(=O)C1=C(COC(=O)CCc2ccc(CC)cc2)NC(=O)NC1C (stereo not drawn) | 0 | 0 | 0 | 0 | -
CC(C)(C)OC(=O)N1CCC(c2c(C(=O)NCC3CCN(C4CCCC4)C3)cnn2-c2ccccc2)CC1 (stereo not drawn) | 0 | 0 | 0 | 0 | -
COc1ccccc1C(=O)N(CN1CCCC1=O)c1cccc(Cl)c1 | 0 | 0 | 0 | 0 | -
C[C@H](CO)N1C[C@H](C)[C@H](CN(C)C(=O)N[C@H](C)c2ccccc2)OCc2ccccc2-c2c(n(C)c3ccccc23)C1=O | 0 | 0 | 0 | 0 | -
CCCCn1c(=N)n(CC(=O)c2ccc([N+](=O)[O-])cc2)c2ccccc21 | - | 0 | - | 0 | -
C/C(=N\NC(=S)NC1CCCCC1)c1ccccc1 | 0 | 0 | 0 | 0 | -
COc1ccc(Cl)cc1-c1cc(C(=O)Nc2ccc(Br)cc2)[nH]n1 | 0 | 28 | 0 | 0 | 0
NC(=S)N/N=C/c1ccccc1O | 0 | 0 | 0 | 0 | -
O=[N+]([O-])c1ccc(N/N=C2\CC3CC=CC23)cc1 (stereo not drawn) | 0 | 28.1 | 0 | 0 | 0
CCC(CC)c1nnc(NC(=O)c2cccc(S(=O)(=O)N3CCOCC3)c2)s1 | 0 | 28 | 0 | 0 | 0
C=CCOC(=O)c1ccc(N2CCN(c3ccccc3)CC2)nc1 | 0 | 40 | 0 | 0 | 0
SMILES | CSN inh | ARFGAP1 inhibitor | HNF4A DNA FP | ASAP1 inh | ARFGAP1 inh conf
COc1ccc(CCNC2CC(=O)N(CCc3ccccc3)C2=O)cc1 (stereo not drawn) | 0 | 0 | 0 | 0 | -
CN1CCCC1CCNc1ccc2sc3ccccc3c(=O)c2c1 (stereo not drawn) | 0 | 0 | 0 | 0 | -
O=C(Cn1c(=O)oc2ccccc21)Nc1ccc(Cl)cc1Cl | 0 | 25 | 0 | 0 | 0
Cc1cc(C)c(NC(=O)Cn2nnc(C(=O)NCCc3ccccc3)c2N)c(C)c1 | 0 | - | 0 | - | -
Oc1nc(Nc2cccc(Cl)c2)sc1/C=C1\C=Nc2ccccc21 | 0 | 25 | 0 | 0 | 0
COC(=O)C1=C(C)N(Cc2cccc(C(F)(F)F)c2)C(=NCc2ccccc2C(F)(F)F)NC1c1cccc(C(F)(F)F)c1 (stereo not drawn) | - | 0 | - | 0 | -
O=C(N/N=C/C=C\c1ccccc1[N+](=O)[O-])c1cc(-c2ccc3ccccc3c2)n[nH]1 | 0 | 30 | 0 | 0 | 0
O=C(c1cc2ccccc2o1)N1CCN(Cc2nc3ccccc3s2)CC1 | 0 | 26 | 0 | 0 | 0
O=C(Nc1cccc(C(F)(F)F)c1)c1ccc2sc([C@@H]3O[C@H](CO)[C@H](O)[C@H](O)[C@H]3O)nc2c1 | 0 | 0 | 0 | 0 | -
COC(=O)/C(C#N)=C/c1ccc(C)o1 | 0 | 25 | 0 | 0 | 0
COc1cc(OC)cc(C(=O)Nc2ccccc2-c2nnn(CC(=O)Nc3cc(C)on3)n2)c1 | 0 | 25.0 | 0 | 0 | 30.7
O=C(COC(=O)c1ccc([N+](=O)[O-])cc1)NC12CC3CC(CC(C3)C1)C2 | 0 | 26 | 0 | 0 | 0
O=C(Cn1nnc(-c2ccccc2NC(=O)c2cccs2)n1)Nc1ccccc1 | 0 | 0 | 0 | 0 | -
O=C1Nc2ccccc2CCc2ccccc21 | 0 | 0 | 0 | 0 | -
Cn1c(-c2ccc3c(c2)OCO3)cc(=O)c2ccccc21 | 0 | 0 | 0 | 0 | -
O=C(C1CCN(S(=O)(=O)c2cccs2)CC1)N1CCCC(C(F)(F)F)C1 (stereo not drawn) | 0 | 0 | 0 | 0 | -
CCOC(=O)Nc1cccc(OCC(=O)Nc2ccc3c(c2)CCC3)c1 | 0 | 0 | 0 | 0 | -
CCN1C(=O)N[C@@H](c2cccs2)C(C(C)=O)=C1C | 0 | 0 | 0 | 0 | -
CCOC(=O)C(C)(C)N(Cc1cccc(C)c1)S(=O)(=O)c1cccc([N+](=O)[O-])c1 | 0 | 35 | 0 | 0 | 0
COc1ccc(-n2nc(C(=O)NCC(=O)Nc3cccc(Cl)c3)c3ccccc3c2=O)cc1OC | 0 | 28 | 0 | 0 | 25
Cn1nnnc1N=N/C(=N/Nc1ccccc1)c1ccccc1 | 0 | 0 | 0 | 0 | -
Oc1ccc(C=NNc2nc3ccccc3s2)c(O)c1 | 0 | 30.1 | 0 | 0 | 0
COC(=O)C1=C(C)N(Cc2ccccc2C(F)(F)F)C(=NCc2ccccc2)NC1c1ccc(C(F)(F)F)cc1 (stereo not drawn) | - | 25.0 | - | 0 | 0
Cc1sc2nc(SCC(=O)N(CCO)CCO)nc(N)c2c1C | 0 | 27.8 | 0 | 0 | 0
CCCOc1ccc(-c2cc(C(=O)NCC3CCCO3)c3ccccc3n2)cc1 (stereo not drawn) | 0 | 27 | 0 | 0 | 0
Cc1cc(O)c(-c2cc(C(=O)Nc3ccc(S(=O)(=O)N4CCOCC4)cc3)[nH]n2)cc1C | 0 | 0 | 0 | 0 | -
